Screens (PubChem BioAssay)
KCNQ1 pot: potentiators or activators of human KCNQ1 potassium channel | P51787 | CHO-K1 KCNQ1, thallium flux FluxOR fluorescence; hits give high values | B-score at 10 µM | 0.35% of 310,000 active;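 active = fluorescence ratio B-score, a plate-corrected score, at least three library SD, with initial intensity B-score within 5 SD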
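Doses: Single concentration per compound, DMSO matched to controls | Test system: KCNQ1-transfected CHO-K1 cells | Timing: 90 min dye loading and 20 min compound exposure, both at room temperature | Measured by: Kinetic FluxOR thallium fluorescence, 10-s 1-Hz baseline, 110-s post-stimulus read | Medium: Assay buffer with matched DMSO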
KCNK3 inh: human KCNK3 channel inhibition, primary screen. O14649. CHO-KCNK3 thallium flux, FluxOR fluorescence; hits give low values. B-score at 10 µM. 0.84% of 340,000 active. AID 602410;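 active = B-score under library mean minus 4 SD, starting fluorescence ratio at most library mean plus 5 SD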;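 also: more negative B-score means stronger inhibition of thallium flux through KCNK3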
hERG rescue: hERG (human) protection from proarrhythmic block. Q12809. CHO-hERG, FluxOR thallium flux, dofetilide IC70 present. activation (rescue from dofetilide block), less the hit threshold, % at 10 µM. 0.51% of 310,000 active. AID 1511;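 active = activation above the mean of controls blocked by dofetilide plus 5 SD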;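 also: thallium influx through hERG after potassium depolarization seen as dye fluorescence rise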
KCNK9 block: inhibitors of human KCNK9 two-pore domain potassium channel; Q9NPC2; HEK293 KCNK9, FluxOR thallium flux fluorescence; hits give low values; B-score at 10 µM; 1.2% of 310,000 active;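 active = ratio B-score over 3 SD below the library mean, with starting fluorescence within 5 SD of its mean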;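 also: negative B-score means less thallium flux so channel inhibition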
Target sequence (Q9NPC2 whole entry, looked up, the tested form may be a part): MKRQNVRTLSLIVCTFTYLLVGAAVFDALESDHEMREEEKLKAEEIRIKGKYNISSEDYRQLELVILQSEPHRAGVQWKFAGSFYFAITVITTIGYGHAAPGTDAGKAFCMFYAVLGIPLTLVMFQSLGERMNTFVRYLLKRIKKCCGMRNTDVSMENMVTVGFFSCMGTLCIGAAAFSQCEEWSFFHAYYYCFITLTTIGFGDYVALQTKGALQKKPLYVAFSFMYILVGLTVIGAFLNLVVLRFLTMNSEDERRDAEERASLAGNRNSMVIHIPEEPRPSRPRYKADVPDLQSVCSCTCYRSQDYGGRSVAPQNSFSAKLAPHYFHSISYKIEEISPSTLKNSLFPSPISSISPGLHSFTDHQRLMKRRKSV
Kir21 inh: blocks the mouse Kir2.1 inward-rectifier potassium channel | HEK293-Kir2.1, FluxOR thallium flux fluorescence; hits give low values | B-score at 10 µM | 0.85% of 310,000 active;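 active = fluorescence ratio B-score at or below minus 3 SD of library scores, with starting-brightness B-score within 2 SD, cut at about -4.2 in these data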;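 also: channel flux triggered by added potassium and thallium sulfate stimulus; B-score of peak minus minimum fluorescence over baseline after thallium stimulus; more negative B-score means stronger Kir2.1 block with less thallium influx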
KCNQ1 inh: human KCNQ1 channel inhibition | P51787 | CHO-K1 KCNQ1, FluxOR thallium flux fluorescence; hits give high values | B-score at 10 µM | 1.3% of 310,000 active | AID 2642;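 active = compounds whose thallium flux B-score, printed positive for inhibition, exceeds three library SD while starting fluorescence stays within three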;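 also: channel opened by potassium depolarization with thallium stimulus after 20 min compound exposure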
KCNK9 block conf: confirmation of human KCNK9 potassium channel inhibitors | shares compounds with KCNK9 block | HEK293 KCNK9 cells, FluxOR thallium flux fluorescence | inhibition, % at 10 µM | AID 492992 | 43% of 4,900 active;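 active = thallium signal inhibited by more than 5 SD of the compound-free buffer control wells, on both duplicate plates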
Kir21 sel: selectivity of KCNK9 modulators against mouse Kir2.1. 4% of 4,900 active. AID 492993. shares compounds with KCNK9 block. Kir2.1 cells, FluxOR thallium flux fluorescence. inhibition, % at 10 µM;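 active = thallium signal drop more than 5 SD beyond the mean of the no-compound control wells, seen in both duplicate plates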;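 also: signal is fluorescence rise after thallium addition divided by baseline fluorescence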
HEK293 Tl ctr: non-induced cell nonspecific activity of KCNK9 modulators. shares compounds with KCNK9 block. inhibition, % at 10 µM. 40% of 4,900 active. non-induced KCNK9-HEK293, FluxOR thallium flux. AID 492997;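 active = thallium signal drop beyond 5 SD of the untreated control mean, on both duplicate plates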
KCNK3 confirm: human KCNK3 channel inhibition, confirmation assay; shares compounds with KCNK3 inh; ratio percent of control, % at 10 µM; AID 651638; CHO-KCNK3 thallium flux, FluxOR fluorescence; 0% buffer, 100% carvedilol maximal block; 99% of 2,400 active;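 active = ratio percent of control, averaged over triplicates, above buffer control mean plus 5 SD, cut at about 64% in these data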;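 also: ratio is the fluorescence rise from min to max over baseline after thallium stimulus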
KCNK3 noninduced: counter-screen for KCNK3 inhibitors: effect in non-induced cells | AID 651747 | thallium flux ratio (lower = more inhibition) at 10 µM | shares compounds with KCNK3 inh | 40% of 2,400 active | non-induced KCNK3 parental cells, FluxOR thallium flux; hits give low values;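 active = thallium flux ratio, averaged over three wells, more than 5 SD below the buffer control mean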;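 also: host cells are CHO cells without KCNK3 induction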
Large screens that a line does not name were inactive (follow-up assays come after a bar, where shown). The list is not random: actives were taken first. Their share in the collection is about 3.8%.

O=C(N/N=C/C(Br)=C/c1ccccc1)c1ccccc1F	KCNK3 inh -9.4, KCNK9 block -9.2 | KCNK9 block conf 28% | Kir21 sel inactive | HEK293 Tl ctr inactive | KCNK3 confirm 98 | KCNK3 noninduced inactive
Clc1ccc(CSc2snnc2-c2ccccc2)cc1	KCNK3 inh -12.1, KCNK9 block -8.57 | KCNK9 block conf 30.5% | Kir21 sel inactive | HEK293 Tl ctr 45.0% | KCNK3 confirm 96.3 | KCNK3 noninduced inactive
OCCNCc1cc(Br)ccc1OCc1ccc(Cl)cc1Cl	none
CCN(CC)C(=O)COc1ccc(-c2ccccc2)cc1	KCNK3 inh -10, KCNK9 block -9.85 | KCNK9 block conf 41.0% | Kir21 sel inactive | HEK293 Tl ctr inactive | KCNK3 confirm 84.3 | KCNK3 noninduced inactive
O=S(=O)(c1ccccc1)N1N=C(c2ccc(Br)cc2)CC1c1ccco1 (stereo not given)	KCNK3 inh -10, KCNK9 block -11 | KCNK9 block conf 38% | Kir21 sel inactive | HEK293 Tl ctr 39% | KCNK3 confirm 103 | KCNK3 noninduced inactive
CN1CCN(c2ccccc2NC(=O)c2ccc(Br)o2)CC1	none
COc1ccccc1C1CCN(c2cc(O)ccc2[N+](=O)[O-])CC1	KCNK3 inh -10.4, KCNK9 block -10.9, KCNQ1 inh 11 | KCNK9 block conf 55.0% | Kir21 sel inactive | HEK293 Tl ctr 44.5% | KCNK3 confirm 110.7 | KCNK3 noninduced inactive
CN(C(=O)c1ccc(NC(=O)C2CCCN(C(=O)OC(C)(C)C)C2)cc1)C1CCCCC1 (stereo not given)	none (no result: KCNQ1 pot, hERG rescue, KCNK9 block, Kir21 inh, KCNQ1 inh)
COc1ccccc1C(=O)Nc1ccc(S(=O)(=O)N(C)c2ccccc2)cc1	KCNK3 inh -9.3, KCNK9 block -9.1 | KCNK9 block conf 48% | Kir21 sel inactive | HEK293 Tl ctr inactive | KCNK3 confirm 106 | KCNK3 noninduced inactive
CC1CCCCN1CCCNC(=O)Cn1c(=O)c2cccn2c2ccccc21 (stereo not given)	none
COc1ccc(CNC(=O)COC(=O)C(CCSC)NC(=O)c2ccco2)cc1OC (stereo not given)	none (no result: KCNQ1 pot, hERG rescue, KCNK9 block, Kir21 inh, KCNQ1 inh)
Oc1cc2c(cc1C(c1ccc(Cl)c(Cl)c1)N1CCCC1)OCO2 (stereo not given)	KCNK3 inh -12.4, KCNK9 block -8.7 | KCNK9 block conf inactive | Kir21 sel inactive | HEK293 Tl ctr 41.0% | KCNK3 confirm 136.3 | KCNK3 noninduced 0.15
O=C(CSc1ncc(C(F)(F)F)cc1Cl)N1CCN(S(=O)(=O)c2ccc3ccccc3c2)CC1	none | KCNK9 block conf inactive | Kir21 sel inactive | HEK293 Tl ctr inactive
COc1cc2c(cc1OC)C(c1cccc([N+](=O)[O-])c1)N(C(=O)c1ccc(F)cc1)CC2 (stereo not given)	KCNK3 inh -11, KCNK9 block -17, KCNQ1 inh 11 | KCNK9 block conf 74% | Kir21 sel inactive | HEK293 Tl ctr 38% | KCNK3 confirm 96 | KCNK3 noninduced 0.15
O=C(NNC(=O)c1cc(-c2ccc(Cl)cc2)nc2ccccc12)c1csc(N2CCOCC2)n1	KCNK3 inh -9, KCNK9 block -10 | KCNK9 block conf 28% | Kir21 sel inactive | HEK293 Tl ctr inactive | KCNK3 confirm 80 | KCNK3 noninduced inactive
Fc1ccc(-c2csc3ncnc(N4CCN(c5ccccc5)CC4)c23)cc1	KCNK3 inh -10.1, KCNK9 block -13.3 | KCNK9 block conf inactive | Kir21 sel inactive | HEK293 Tl ctr 29.5% | KCNK3 confirm 117.0 | KCNK3 noninduced inactive
Cc1ccc(CSCC(=O)Nc2ccccc2F)cc1	none | KCNK9 block conf inactive | Kir21 sel inactive | HEK293 Tl ctr inactive
NC(=O)c1ccc(Oc2ccc3c(c2)CCC3)c([N+](=O)[O-])c1	none | KCNK9 block conf inactive | Kir21 sel inactive | HEK293 Tl ctr inactive
